Measurements taken from ChEMBL document CHEMBL3414507, “Design, synthesis, biological evaluation and preliminary mechanism study of novel benzothiazole derivatives bearing indole-based moiety as potent antitumor agents” (Eur J Med Chem, 2015).
“And” between values parts separate entries of the source, which are not always exact repeats. Equal values may be shown once.

What was measured:
MDA-MB-231 = experiment: Cytotoxicity against human MDA-MB-231 cells after 72 hrs by MTT assay; assay type: functional, cell-based; conditions: MDA-MB-231, 72 h
Procedure, shortened: (§1)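 MTT assay on HT29, H460, A549 and MDA-MB-231 cells with oncrasin-1 and PAC-1 as positive controls; IC50 from three independent experiments.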

A549 = experiment: Cytotoxicity against human A549 cells after 72 hrs by MTT assay; assay type: functional, cell-based; conditions: A549, 72 h; procedure, shortened: as §1
[1] = Cytotoxicity against human H460 cells after 72 hrs by MTT assay; assay type: functional, cell-based; conditions: NCI-H460, 72 h; procedure, shortened: as §1
HT-29 [2] = experiment: Cytotoxicity against human HT-29 cells after 72 hrs by MTT assay; assay type: functional, cell-based; procedure, shortened: as §1
Caspase-3 (Homo sapiens) = biological target: T1, Caspase-3 (Homo sapiens) (UniProt P42574); experiment: Activation of procaspase-3 (unknown origin) using Ac-DEVD-pNa as substrate at 10 uM after 2 hrs by spectrophotometry
T1 sequence (whole entry): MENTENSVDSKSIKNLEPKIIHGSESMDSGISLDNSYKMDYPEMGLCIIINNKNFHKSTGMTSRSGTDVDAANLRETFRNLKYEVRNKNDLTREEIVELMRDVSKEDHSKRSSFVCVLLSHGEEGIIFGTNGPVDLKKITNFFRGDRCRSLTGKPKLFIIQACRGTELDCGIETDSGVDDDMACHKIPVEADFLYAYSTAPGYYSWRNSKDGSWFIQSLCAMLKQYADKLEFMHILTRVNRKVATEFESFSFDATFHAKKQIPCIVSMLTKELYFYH

[3] = biological target: Vascular endothelial growth factor receptor 2 (Homo sapiens) (UniProt P35968); experiment: Inhibition of KDR (unknown origin) at 10 uM after 30 mins by HTRF method
Sequence of Vascular endothelial growth factor receptor 2 (Homo sapiens) (P35968 whole entry): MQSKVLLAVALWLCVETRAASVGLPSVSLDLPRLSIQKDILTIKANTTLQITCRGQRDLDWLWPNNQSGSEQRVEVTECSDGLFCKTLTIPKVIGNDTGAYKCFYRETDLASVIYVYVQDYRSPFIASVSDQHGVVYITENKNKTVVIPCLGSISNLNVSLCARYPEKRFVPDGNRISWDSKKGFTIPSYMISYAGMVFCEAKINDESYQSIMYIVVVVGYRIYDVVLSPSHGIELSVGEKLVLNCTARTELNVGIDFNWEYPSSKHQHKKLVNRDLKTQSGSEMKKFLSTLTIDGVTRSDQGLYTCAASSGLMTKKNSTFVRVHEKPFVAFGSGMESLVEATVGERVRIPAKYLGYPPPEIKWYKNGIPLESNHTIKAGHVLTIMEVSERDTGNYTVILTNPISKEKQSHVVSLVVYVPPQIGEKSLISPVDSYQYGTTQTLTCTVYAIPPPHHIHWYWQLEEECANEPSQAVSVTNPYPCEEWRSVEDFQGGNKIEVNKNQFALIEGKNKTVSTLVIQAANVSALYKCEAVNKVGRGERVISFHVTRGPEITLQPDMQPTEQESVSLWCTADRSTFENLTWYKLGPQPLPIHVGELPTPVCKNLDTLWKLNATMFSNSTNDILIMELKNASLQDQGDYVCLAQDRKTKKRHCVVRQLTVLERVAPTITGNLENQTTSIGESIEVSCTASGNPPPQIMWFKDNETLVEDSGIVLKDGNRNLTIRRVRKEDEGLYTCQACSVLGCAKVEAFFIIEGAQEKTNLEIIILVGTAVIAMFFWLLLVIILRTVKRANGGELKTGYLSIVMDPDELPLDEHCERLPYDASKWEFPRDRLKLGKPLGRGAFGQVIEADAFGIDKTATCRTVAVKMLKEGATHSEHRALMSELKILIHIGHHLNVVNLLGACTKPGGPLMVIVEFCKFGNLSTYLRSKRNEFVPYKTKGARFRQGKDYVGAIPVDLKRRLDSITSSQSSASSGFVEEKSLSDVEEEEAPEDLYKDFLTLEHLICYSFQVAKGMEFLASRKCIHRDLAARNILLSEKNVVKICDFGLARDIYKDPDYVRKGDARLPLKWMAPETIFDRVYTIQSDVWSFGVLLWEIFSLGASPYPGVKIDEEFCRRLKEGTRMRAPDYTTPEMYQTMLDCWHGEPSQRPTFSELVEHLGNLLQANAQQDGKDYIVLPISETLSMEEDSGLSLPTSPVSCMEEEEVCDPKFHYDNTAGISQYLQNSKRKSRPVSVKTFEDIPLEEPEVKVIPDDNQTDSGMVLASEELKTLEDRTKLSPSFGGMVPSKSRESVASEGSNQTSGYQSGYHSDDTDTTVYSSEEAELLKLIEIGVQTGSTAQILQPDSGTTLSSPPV

[4] = biological target: Receptor-type tyrosine-protein kinase FLT3 (Homo sapiens) (UniProt P36888); experiment: Inhibition of FLT3 (unknown origin) at 10 uM after 30 mins by HTRF method
Sequence of Receptor-type tyrosine-protein kinase FLT3 (Homo sapiens) (P36888 whole entry): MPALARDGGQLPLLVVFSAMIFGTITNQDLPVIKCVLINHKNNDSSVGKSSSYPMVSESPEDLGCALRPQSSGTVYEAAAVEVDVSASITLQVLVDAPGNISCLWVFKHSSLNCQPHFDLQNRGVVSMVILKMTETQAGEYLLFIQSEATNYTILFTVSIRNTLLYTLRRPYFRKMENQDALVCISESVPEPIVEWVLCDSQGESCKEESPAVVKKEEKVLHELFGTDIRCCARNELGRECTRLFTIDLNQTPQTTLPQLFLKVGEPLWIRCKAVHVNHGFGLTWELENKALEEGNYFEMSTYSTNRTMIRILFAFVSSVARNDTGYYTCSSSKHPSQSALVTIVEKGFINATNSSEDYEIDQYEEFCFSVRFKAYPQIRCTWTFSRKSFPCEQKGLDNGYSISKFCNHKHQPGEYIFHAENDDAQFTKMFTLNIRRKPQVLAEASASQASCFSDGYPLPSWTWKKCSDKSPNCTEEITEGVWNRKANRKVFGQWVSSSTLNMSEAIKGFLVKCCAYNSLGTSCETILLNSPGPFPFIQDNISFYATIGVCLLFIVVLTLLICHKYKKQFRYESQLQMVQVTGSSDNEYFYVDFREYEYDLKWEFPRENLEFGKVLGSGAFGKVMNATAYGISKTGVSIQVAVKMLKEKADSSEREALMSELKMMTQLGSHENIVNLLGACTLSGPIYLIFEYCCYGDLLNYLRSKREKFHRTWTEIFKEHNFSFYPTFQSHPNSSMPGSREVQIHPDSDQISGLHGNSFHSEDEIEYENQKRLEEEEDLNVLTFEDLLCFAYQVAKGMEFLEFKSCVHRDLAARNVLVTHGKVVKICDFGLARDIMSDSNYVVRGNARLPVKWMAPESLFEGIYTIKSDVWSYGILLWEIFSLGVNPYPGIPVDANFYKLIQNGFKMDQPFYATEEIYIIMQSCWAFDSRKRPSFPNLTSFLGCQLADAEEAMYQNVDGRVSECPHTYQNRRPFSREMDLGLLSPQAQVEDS

[5] = biological target: Platelet-derived growth factor receptor beta (Homo sapiens) (UniProt P09619); experiment: Inhibition of PDGFR-beta (unknown origin) at 10 uM after 30 mins by HTRF method
Sequence of Platelet-derived growth factor receptor beta (Homo sapiens) (P09619 whole entry): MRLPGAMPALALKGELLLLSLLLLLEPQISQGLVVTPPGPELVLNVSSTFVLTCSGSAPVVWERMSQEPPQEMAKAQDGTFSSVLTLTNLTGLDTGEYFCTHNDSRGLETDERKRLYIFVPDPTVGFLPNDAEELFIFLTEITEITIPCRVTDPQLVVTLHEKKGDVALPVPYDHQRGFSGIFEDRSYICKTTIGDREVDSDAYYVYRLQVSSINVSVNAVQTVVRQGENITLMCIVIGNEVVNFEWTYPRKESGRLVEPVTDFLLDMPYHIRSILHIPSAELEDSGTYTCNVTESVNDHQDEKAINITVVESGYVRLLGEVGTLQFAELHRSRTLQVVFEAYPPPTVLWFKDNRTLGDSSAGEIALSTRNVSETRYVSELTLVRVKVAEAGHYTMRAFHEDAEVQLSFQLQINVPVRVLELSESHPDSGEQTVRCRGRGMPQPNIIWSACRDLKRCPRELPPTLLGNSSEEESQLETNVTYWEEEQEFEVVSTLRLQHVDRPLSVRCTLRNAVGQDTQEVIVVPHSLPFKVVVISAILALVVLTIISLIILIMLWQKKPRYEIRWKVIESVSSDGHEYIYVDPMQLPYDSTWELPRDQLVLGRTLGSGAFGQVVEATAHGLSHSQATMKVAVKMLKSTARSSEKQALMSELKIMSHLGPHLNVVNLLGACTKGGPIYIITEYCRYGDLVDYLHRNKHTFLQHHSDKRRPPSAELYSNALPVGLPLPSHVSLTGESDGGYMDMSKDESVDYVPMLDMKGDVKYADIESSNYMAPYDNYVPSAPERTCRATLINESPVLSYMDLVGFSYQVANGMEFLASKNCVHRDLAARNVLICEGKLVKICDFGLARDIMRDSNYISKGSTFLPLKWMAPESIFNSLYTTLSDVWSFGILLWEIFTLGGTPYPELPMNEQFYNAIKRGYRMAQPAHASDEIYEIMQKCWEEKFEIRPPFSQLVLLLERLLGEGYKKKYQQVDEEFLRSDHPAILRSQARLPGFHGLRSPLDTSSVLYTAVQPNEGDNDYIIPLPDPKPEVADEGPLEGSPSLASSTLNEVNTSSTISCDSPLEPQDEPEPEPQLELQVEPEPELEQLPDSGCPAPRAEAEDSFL

HT-29 [6] = experiment: Cell cycle arrest in human HT-29 cells assessed as accumulation at G0/G1 phase AT 10 uM after 48 hrs by propidium iodide staining-based assay (reference value: 54.11%); assay type: functional
Tubulin (Homo sapiens) = Tubulin (Homo sapiens) (UniProt P68371+Q9H4B7+P0DPH7+P68366+Q13509+Q71U36+P04350+Q3ZCM7+P07437+P68363+Q9BQE3+Q6PEY2+Q13885+Q9BVA1+Q9BUF5); experiment: Inhibition of tubulin (unknown origin) at 10 uM measured for 20 mins by turbidity method; assay type: protein-complex assay

Activity (Caspase-3 (Homo sapiens)) [%] | inhibition [3] [%] | inhibition [4] [%] | inhibition [5] [%] | inhibition (Tubulin (Homo sapiens)) [%] | SMILES | IC50 (MDA-MB-231) [µM] | IC50 (A549) [µM] | IC50 [1] [µM] | IC50 (HT-29 [2]; Homo sapiens, HT-29, 72 h) [µM] | IC50 (HT-29 [2]; ht-29) | Activity (HT-29 [6]) [%]
 |  |  |  |  | O=Cc1cn(Cc2ccc(Cl)cc2)c2ccccc12 | 26.1 | 2.48 | 0.85 | 1.71 |  | 
 |  |  |  |  | CN(C)Cc1ccc2nc(NC(=O)N/N=C/c3cn(Cc4ccc(C(C)(C)C)cc4)c4ccccc34)sc2c1 | 2.23 | 1.85 | 0.81 |  |  | 
9.1 | 3.7 | 34.1 | 2.2 |  | CN(C)Cc1ccc2nc(NC(=O)N/N=C3\C(=O)Nc4ccc(F)cc43)sc2c1 |  | 2.31 | 1.55 |  | 0.97 µM and 6.01 µM | 
 |  |  |  |  | CCN(CC)Cc1ccc2nc(NC(=O)N/N=C/c3cn(Cc4ccc(Cl)cc4)c4ccccc34)sc2c1 | 2.57 | 2.94 | 0.37 |  |  | 
 |  |  |  |  | CCN(CC)Cc1ccc2nc(NC(=O)N/N=C/c3cn(Cc4ccc(C)cc4)c4ccccc34)sc2c1 | 2.01 | 1.51 | 0.32 |  |  | 
70.9 | 5.9 | 4.1 | 12.8 | 26 | CN(C)Cc1ccc2nc(NC(=O)N/N=C/c3cn(Cc4ccc(Cl)cc4)c4ccccc34)sc2c1 | 0.88 | 0.84 | 0.29 |  |  | 68.66
 |  |  |  |  | CCN(CC)Cc1ccc2nc(NC(=O)N/N=C/c3cn(Cc4ccc(Cl)cc4Cl)c4ccccc34)sc2c1 | 3.28 | 1.9 | 1.08 |  | 1.04 µM and 6.06 µM | 
48.8 |  |  |  | 18 | CN(C)Cc1ccc2nc(NC(=O)N/N=C/c3cn(Cc4cccc(Cl)c4)c4ccccc34)sc2c1 | 1.14 | 1.24 | 0.42 |  |  | 
 |  |  |  |  | CC1CCN(Cc2ccc3nc(NC(=O)N/N=C/c4cn(Cc5ccccc5Cl)c5ccccc45)sc3c2)CC1 | 1.36 | 3.33 | 1.08 |  | 1.57 µM and 5.89 µM | 
 |  |  |  |  | CC1CCN(Cc2ccc3nc(NC(=O)N/N=C/c4cn(Cc5ccccc5)c5ccccc45)sc3c2)CC1 | 2.85 | 2.34 | 1.91 |  | 2.05 µM and 5.72 µM | 
 |  |  |  |  | CCN(CC)Cc1ccc2nc(NC(=O)N/N=C3\C(=O)Nc4ccc(OC(F)(F)F)cc43)sc2c1 |  | 1.99 | 2.11 |  | 1.9 µM and 5.72 µM | 
 |  |  |  |  | CCN(CC)Cc1ccc2nc(NC(=O)N/N=C/c3cn(Cc4ccc(C(C)(C)C)cc4)c4ccccc34)sc2c1 | 2.12 | 1.71 | 1.67 |  |  | 
 |  |  |  |  | CCN(CC)Cc1ccc2nc(NC(=O)N/N=C/c3cn(Cc4ccc(Cl)c(Cl)c4)c4ccccc34)sc2c1 | 4.49 | 1.47 | 0.61 |  | 0.63 µM and 6.2 µM | 
 |  |  |  |  | CCN(CC)Cc1ccc2nc(NC(=O)N/N=C/c3cn(Cc4cccc(Cl)c4)c4ccccc34)sc2c1 | 2.05 | 2.41 | 0.22 |  |  | 
 |  |  |  |  | Cc1ccc(Cn2cc(/C=N/NC(=O)Nc3nc4ccc(CN5CCC(C)CC5)cc4s3)c3ccccc32)cc1 | 1.14 | 2.18 | 0.41 |  | 1.03 µM and 5.94 µM | 
 |  |  |  |  | CN(C)Cc1ccc2nc(NC(=O)N/N=C3\C(=O)Nc4ccc(Cl)cc43)sc2c1 |  | 3.18 | 1.17 |  | 2.57 µM and 5.59 µM | 
 |  |  |  |  | CN(C)Cc1ccc2nc(NC(=O)N/N=C/c3cn(Cc4ccccc4)c4ccccc34)sc2c1 | 1.34 | 2.9 | 0.4 |  |  | 

Activity (Caspase-3 (Homo sapiens)) [%] | inhibition [3] [%] | inhibition [4] [%] | inhibition [5] [%] | inhibition (Tubulin (Homo sapiens)) [%] | SMILES | IC50 (MDA-MB-231) [µM] | IC50 (A549) [µM] | IC50 [1] [µM] | IC50 (HT-29 [2]; Homo sapiens, HT-29, 72 h) [µM] | IC50 (HT-29 [2]; ht-29) | Activity (HT-29 [6]) [%]
 |  |  |  |  | CCN(CC)Cc1ccc2nc(NC(=O)N/N=C/c3c[nH]c4ccccc34)sc2c1 | 1.9 | 3.3 | 3.14 |  | 12.1 µM and 4.92 µM | 
 |  |  |  |  | CN(C)Cc1ccc2nc(NC(=O)N/N=C/c3c[nH]c4ccccc34)sc2c1 | 1.19 | 3.3 | 2.55 | 9.9 | 5 µM | 
 |  |  |  |  | CC1CCN(Cc2ccc3nc(NC(=O)N/N=C/c4cn(Cc5ccc(Cl)cc5Cl)c5ccccc45)sc3c2)CC1 | 3.14 | 3.64 | 1.66 |  | 2.12 µM and 5.62 µM | 
 |  |  |  |  | CN(C)Cc1ccc2nc(NC(=O)N/N=C/c3cn(Cc4ccc(Cl)cc4Cl)c4ccccc34)sc2c1 | 1.41 | 2 | 0.95 |  |  | 
 |  |  |  |  | CC1CCN(Cc2ccc3nc(NC(=O)N/N=C/c4cn(Cc5cccc(Cl)c5)c5ccccc45)sc3c2)CC1 | 2.11 | 2.81 | 0.28 |  | 0.73 µM and 6.14 µM | 
 |  |  |  |  | CN(C)Cc1ccc2nc(NC(=O)N/N=C/c3cn(Cc4ccccc4Cl)c4ccccc34)sc2c1 | 1.18 | 1.08 | 1.6 |  |  | 
 |  |  |  |  | Cc1ccc(Cn2cc(/C=N/NC(=O)Nc3nc4ccc(CN(C)C)cc4s3)c3ccccc32)cc1 | 1.22 | 1.6 | 0.2 |  |  | 
 |  |  |  |  | CCN(CC)Cc1ccc2nc(NC(=O)N/N=C/c3cn(Cc4ccccc4Cl)c4ccccc34)sc2c1 | 0.9 | 1.39 | 0.98 |  |  | 
 |  |  |  |  | CC1CCN(Cc2ccc3nc(NC(=O)N/N=C4\C(=O)Nc5ccc(F)cc54)sc3c2)CC1 |  | 3.01 | 1.43 | 4.1 | 5.39 µM | 
 |  |  |  |  | CN(C)Cc1ccc2nc(NC(=O)N/N=C/c3cn(Cc4ccc(Cl)c(Cl)c4)c4ccccc34)sc2c1 | 1 | 0.94 | 1.36 |  |  | 
 |  |  |  |  | CC1CCN(Cc2ccc3nc(NC(=O)N/N=C/c4cn(Cc5ccc(C(C)(C)C)cc5)c5ccccc45)sc3c2)CC1 | 3.88 | 3.71 | 3.37 |  | 1.5 µM and 5.75 µM | 
 |  |  |  |  | CCN(CC)Cc1ccc2nc(NC(=O)N/N=C3\C(=O)Nc4ccc(F)cc43)sc2c1 |  | 2.01 | 1.06 |  | 1.55 µM and 5.81 µM | 
 |  |  |  |  | CC1CCN(Cc2ccc3nc(NC(=O)N/N=C/c4c[nH]c5ccccc45)sc3c2)CC1 | 2.46 | 3.58 | 4.13 |  | 15.2 µM and 4.82 µM | 
 |  |  |  |  | CC1CCN(Cc2ccc3nc(NC(=O)N/N=C/c4cn(Cc5ccc(Cl)cc5)c5ccccc45)sc3c2)CC1 | 2.85 | 2.03 | 0.4 |  | 0.75 µM and 6.43 µM | 
 |  |  |  |  | CCN(CC)Cc1ccc2nc(NC(=O)N/N=C/c3cn(Cc4ccccc4)c4ccccc34)sc2c1 | 1.47 | 3.33 | 0.45 |  |  | 
100 |  |  |  |  | C=CCc1cccc(/C=N/NC(=O)CN2CCN(Cc3ccccc3)CC2)c1O [PAC-1] | 3.2 | 2.51 | 1.25 | 1.02 |  | 
